Experimental data taken from PMC8247328 (British Journal of Clinical Pharmacology, 2020).
Where a SMILES comes first, the peptide text is derived from it. [ ]: non-standard residue; d: D form.

How the values were obtained:
[1] = tested on: mitochondrial function in the visual cortex; assay: 31P-MRS of the visual cortex before, during and after visual stimulation; format: in vivo, human; conditions: Part 2; 25 mg s.c. once daily 28 d; n=11; day 27
How it was run: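 At 3 T, a 6-cm 31P transmit/receive surface coil was placed over the visual cortex, positioned using a 10-mm water sphere on 1H images. Adiabatic pulse-acquire (TR 2 s, flip 90°) FIDs were collected for 4 min at rest (128 averages), 8 min during visual activation (256) and 8 min after (256). Time-domain fitting with prior knowledge gave PCr/ATP, Pi/PCr, Pi/ATP and pH. Scans ran on day −1 and 1.5 h post-dose on day 27; mixed-model ANCOVA used baseline as covariate.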

[2] = tested on: peripheral blood mononuclear cells (PBMCs); assay: Mitochondrial membrane potential of PBMCs; format: in vivo, human; conditions: for Mitochondrial membrane potential (Delta psi), contrast vs placebo (95% CI) / Percentage of dysfunctional PMBCs, contrast vs placebo (95% CI): ANCOVA; for Mitochondrial membrane potential (Delta psi), LS mean: PBMCs
How it was run: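 Live PBMCs were stained with JC-1 and read by flow cytometry, FL-2 for healthy and FL-1 for dysfunctional mitochondria. A fraction of cells was treated with CCCP as uncoupled positive control, and ΔΨm was calculated from FL2/FL1 ratios ×100. Blood was drawn 1 h before dosing on day 1 and 1.5 h after the final dose on day 7 (Part 1), and 1.5 h post-dose on day 27 (Part 2). Analysis was mixed-model ANCOVA with baseline as covariate.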

PBMCs = format: cell-based, human; conditions: Part 2; 25 mg s.c. once daily; after 27 days
[3] = tested on: patients with early stage HD; assay: Motor assessments and UHDRS; format: in vivo, human; conditions: Part 2; 25 mg s.c. once daily 28 d
How it was run: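 In Part 2 only, motor and neurocognitive tests were run at the start and 1.5 h after the final subcutaneous dose on day 28. Each parameter was analysed by mixed-model ANCOVA with treatment as fixed factor and baseline as covariate, with no multiplicity adjustment.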

MPTP‐treated mice = conditions: cited from earlier work
rats = conditions: ischaemia/reperfusion, single dose of 4 mg/kg; cited from earlier work
SN4741 cells = conditions: cultured SN4741 cells exposed to MPTP; cited from earlier work
[4] = Part 1, 5 mg s.c. once daily 7 d
[5] = Part 1, 5 mg s.c. once daily 7 d, n=6, day 7, 1.5 h post dose
[6] = Part 1, 15 mg s.c. once daily 7 d
[7] = Part 1, 25 mg s.c. once daily 7 d
[8] = Part 2, 25 mg s.c. once daily 28 d
[9] = Part 2, 25 mg s.c. once daily 28 d, n=11, day 27, 1.5 h post dose

N=C(N)NCCC[C@@H](NC(=O)[C@@H](N)Cc1ccccc1)C(=O)N[C@@H](Cc1ccccc1)C(=O)N[C@@H](CCCCN)C(N)=O [SBT‐020, H‐Phe‐D‐Arg‐Phe‐Lys‐NH2] (H-F[dR]FK-NH2)
PCr/ATP after visual stimulation (central 31P‐MRS), LS mean [1]: 0.9 | PCr/ATP before visual stimulation (central 31P‐MRS), LS mean [1]: 0.8 | PCr/ATP during visual stimulation (central 31P‐MRS), LS mean [1]: 0.8 | PCr/ATP during‐after visual stimulation (central 31P‐MRS), LS mean [1]: −0.05 | PCr/ATP during‐before visual stimulation (central 31P‐MRS), LS mean [1]: −0.03 | Pi/ATP after visual stimulation (central 31P‐MRS), LS mean [1]: 0.2 | Pi/ATP before visual stimulation (central 31P‐MRS), LS mean [1]: 0.2 | Pi/ATP during visual stimulation (central 31P‐MRS), LS mean [1]: 0.2 | Pi/ATP during‐after visual stimulation (central 31P‐MRS), LS mean [1]: −0.02 | Pi/ATP during‐before visual stimulation (central 31P‐MRS), LS mean [1]: −0.01 | Pi/PCr after visual stimulation (central 31P‐MRS), LS mean [1]: 0.2 | Pi/PCr before visual stimulation (central 31P‐MRS), LS mean [1]: 0.2 | Pi/PCr during visual stimulation (central 31P‐MRS), LS mean [1]: 0.2 | Pi/PCr during‐after visual stimulation (central 31P‐MRS), LS mean [1]: −0.005 | Pi/PCr during‐before visual stimulation (central 31P‐MRS), LS mean [1]: −0.006 | Mitochondrial membrane potential (Delta psi), contrast vs placebo (95% CI) [2, 4]: 263.528 (−1151.3, 1678.31) P = .7001 | Percentage of dysfunctional PMBCs, contrast vs placebo (95% CI) [2, 4]: −1.980 (−3.819, −0.141) P = .0363% | Percentage of dysfunctional PMBCs, LS mean [2, 5]: 3.82% | Mitochondrial membrane potential (Delta psi), LS mean [2, 5]: 3162.27 | Mitochondrial membrane potential (Delta psi), contrast vs placebo (95% CI) [2, 6]: −16.375 (−1411.2, 1378.48) P = .9806 | Percentage of dysfunctional PMBCs, contrast vs placebo (95% CI) [2, 6]: −3.002 (−4.980, −1.025) P = .0051% | Percentage of dysfunctional PMBCs, LS mean ([2]; Part 1, 15 mg s.c. once daily 7 d, n=6, day 7, 1.5 h post dose): 2.80% | Mitochondrial membrane potential (Delta psi), contrast vs placebo (95% CI) [2, 7]: 1513.21 (114.067, 2912.36) P = .0356 | Percentage of dysfunctional PMBCs, contrast vs placebo (95% CI) [2, 7]: −2.052 (−3.894, −0.210) P = .0310% | Percentage of dysfunctional PMBCs, LS mean ([2]; Part 1, 25 mg s.c. once daily 7 d, n=6, day 7, 1.5 h post dose): 3.75% | Mean percentage of dysfunctional PBMCs after 7 days of treatment ([2]; Part 1, 5‐mg cohort, baseline mean 3.2): 3.4% | Mean ∆Ψm after 7 days of treatment ([2]; Part 1, 5‐mg cohort, baseline mean 2956): 2948 | Mean percentage of dysfunctional PBMCs after 7 days of treatment ([2]; Part 1, 15‐mg cohort, baseline mean 4.3): 3.8% | Mean ∆Ψm after 7 days of treatment ([2]; Part 1, 15‐mg cohort, baseline mean 3,316): 3,282 | Mean percentage of dysfunctional PBMCs after 7 days of treatment ([2]; Part 1, 25‐mg cohort, baseline mean 3.2): 3.4% | Mean ∆Ψm after 7 days of treatment ([2]; Part 1, 25‐mg cohort, baseline mean 3715): 5279 | Mitochondrial membrane potential (Delta psi), contrast vs placebo (95% CI) [2, 8]: 1065.4 (−495.2, 2626.0) P = .17 | Percentage of dysfunctional PMBCs, contrast vs placebo (95% CI) [2, 8]: −0.75 (−3.93, 2.42) P = .62% | Percentage of dysfunctional PMBCs, LS mean [2, 9]: 4.08% | Mitochondrial membrane potential (Delta psi), LS mean [2, 9]: 4090.47 | Mean percentage of dysfunctional PBMCs after 28 days of treatment ([2]; Part 2, active group 25 mg, baseline mean 4.6): 4.2% | Mean ∆Ψm after 28 days of treatment ([2]; Part 2, active group 25 mg, baseline mean 3770): 4124 | Effect on ∆Ψm values and half maximal inhibitory concentration values for carvedilol and verapamil (PBMCs): no effect | Effect on motor function [3]: no effect | Attenuation of MPTP‐induced dopamine depletion (MPTP‐treated mice; MPTP‐treated mice, single dose of 4 mg/kg): 40% | Neuroprotection in the striatum (MPTP‐treated mice; acute MPTP model, peripheral administration at 5 mg/kg, ref not given): sufficient to achieve neuroprotection | Effect in MPTP‐induced mouse model of Parkinson's disease (MPTP‐treated mice; given systemically): effective in attenuating injury and improving neurotransmitter release | Infarct size and myocardial lipid peroxidation (rats): significantly reduced | Cell viability and apoptosis (SN4741 cells): improved cell viability and reduced apoptosis
